Laboratory results taken from ChEMBL document CHEMBL5661974, “Pharmacologic characterization of a potent inhibitor of class I phosphatidylinositide 3-kinases” (Cancer Res, 2007).
The source made the active and inactive calls. The rule behind the calls is not given here.

Legend:
[1] = Half life in BALB/C mouse liver at 2.5 mg/kg, iv by LC-MS/MS analysis; type: ADME, organism-based
Summary of the method: (§1)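 Female BALB/c mice, 6–8 weeks old, given 2.5 mg/kg i.v. in 10% DMSO, 0.5% Tween 20 in saline. Plasma came from serial bleeds; tissues were homogenized in 2 or 3 volumes PBS. Samples were methanol-precipitated with an analogue internal standard, then LC-MS/MS by multiple reaction monitoring against an 8-point external calibration of 2–20,000 nmol/L. Parameters came from WinNonlin noncompartmental analysis, model 201 for plasma and model 200 for tissues.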

[2] = test system: MDA-MB-435; assay: Antiproliferative activity against human MDA-MB-435 cells harboring AKT assessed as cell growth inhibition incubated for 96 hrs by SRB assay; type: functional
[3] = test system: A2780; assay: Antiproliferative activity against human A2780 cells harboring PI3KCA/PTEN mutant assessed as cell growth inhibition incubated for 96 hrs by SRB assay; type: functional
[4] = test system: U-87 MG; assay: Inhibition of recombinant PI3K in human U-87MG cells assessed as phosphorylation of AKT at Thr308 at 5 times of GI50 concentration within 15 mins treatment by immunoblot analysis; type: cell-based
[5] = test system: IGROV-1; assay: Antiproliferative activity against human IGROV-1 cells harboring PI3KCA/PTEN mutant assessed as cell growth inhibition incubated for 96 hrs by SRB assay; type: functional
[6] = AUClast in BALB/C mouse spleen at 2.5 mg/kg, iv by LC-MS/MS analysis; type: ADME, organism-based; summary of the method: as §1
[7] = Volume of distribution at steady state in BALB/C mouse at 2.5 mg/kg, iv by LC-MS/MS analysis; type: ADME, organism-based; conditions: in vivo, read-out: Vdss; summary of the method: as §1
[8] = test system: U-87 MG; assay: Inhibition of cell invasion in human U-87MG cells at 50 nmol/L by transwell assay relative to control
[9] = test system: A549; assay: Antiproliferative activity against human A549 cells harboring AKT assessed as cell growth inhibition incubated for 96 hrs by SRB assay; type: functional
[10] = Clearance in BALB/C mouse plasma at 2.5 mg/kg, iv by LC-MS/MS analysis; type: ADME, organism-based; summary of the method: as §1
[11] = test system: PC-3; assay: Antitumor activity against PTEN null human PC-3 cells xenografted male Ncr model assessed as body weight loss at 30 mg/kg, ip administered twice a daily for 14 days relative to control; conditions: time 14 day
[12] = test system: MDA-MB-468; assay: Antitumor activity against PTEN null human MDA-MB-468 cells xenografted female Ncr model assessed as body weight loss at 30 mg/kg, ip administered twice a daily for 14 days relative to control; conditions: time 14 day
[13] = Inhibition of recombinant human PI3K in cricetulus griseus CHO cells expressing GFP-tagged AKT3 assessed as translocation to the plasma membrane following IGF-1 stimulation by fluorescence assay
Summary of the method: (§2)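 CHO cells expressing GFP-tagged AKT1, AKT2, AKT3 or PDK1, held in 0.05% serum with 0.1% BSA and stimulated with 100 nmol/L IGF-1. Plasma-membrane translocation was read by automated fluorescence imaging, with IC50 from concentration-response curves; Z' above 0.5.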

[14] = test system: MDA-MB-468; assay: Antitumor activity against PTEN null human MDA-MB-468 cells xenografted female Ncr model assessed as T/C at 70 mg/kg, ip administered once a daily for 40 days relative to control; type: functional; conditions: time 40 day
[15] = Drug metabolism in mouse microsomes incubated for 30 mins by LC-MS/MS analysis; type: ADME, Microsome; conditions: read-out: Drug metabolism
Summary of the method: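 Mouse or human microsomes incubated 30 min with inhibitor at 1 or 10 μmol/L. Metabolite detection by LC-MS/MS on an ion trap, with a 10–90% methanol gradient over 6 min and scan range 50–1,000 amu.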

[16] = Half life in BALB/C mouse kidney at 2.5 mg/kg, iv by LC-MS/MS analysis; type: ADME, organism-based; summary of the method: as §1
[17] = Volume of distribution in BALB/C mouse plasma at 50 mg/kg, ip by LC-MS/MS analysis; type: ADME, organism-based; conditions: in vivo
Summary of the method: (§3)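 Female BALB/c mice, 6–8 weeks old, dosed i.p. at 50 mg/kg in 20% […] β-cyclodextrin in saline, 0.1 mL/10 g. Serial blood samples; plasma was methanol-precipitated with an analogue internal standard. LC-MS/MS multiple reaction monitoring, external calibration 2–20,000 nmol/L. Noncompartmental analysis, model 200.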

[18] = test system: U-87 MG; assay: Antitumor activity against PTEN null human U-87MG cells xenografted female Ncr model assessed as body weight loss at 70 mg/kg, ip administered daily for 14 days relative to control; conditions: time 14 day
[19] = test system: U-87 MG; assay: Antitumor activity against PTEN null human U-87MG cells xenografted female Ncr model assessed as T/C at 40 mg/kg, ip administered once a daily for 14 days relative to control; type: functional, U-87MG ATCC; conditions: time 14 day
[20] = Cmax in BALB/C mouse kidney at 2.5 mg/kg, iv by LC-MS/MS analysis; type: ADME, organism-based; summary of the method: as §1
[21] = test system: OVCAR-3; assay: Antitumor activity against human OVCAR-3 cells xenografted female Ncr model assessed as T/C at 30 mg/kg, ip administered daily for 15 days relative to control; type: functional; conditions: time 15 day
[22] = Cmax in BALB/C mouse plasma at 50 mg/kg, ip by LC-MS/MS analysis; type: ADME, organism-based; conditions: in vivo; summary of the method: as §3
[23] = test system: MDA-MB-468; assay: Antiproliferative activity against human MDA-MB-468 cells harboring PTEN deletion assessed as cell growth inhibition incubated for 96 hrs by SRB assay; type: functional
[24] = Tmax in BALB/C mouse liver at 2.5 mg/kg, iv by LC-MS/MS analysis; type: ADME, organism-based; summary of the method: as §1
[25] = test system: HCT-116; assay: Antitumor activity against PIK3CA mutant human HCT-116 cells xenografted female Ncr model assessed as body weight loss at 30 mg/kg, ip administered twice a daily for 14 days relative to control; conditions: time 14 day
[26] = Tmax in BALB/C mouse spleen at 2.5 mg/kg, iv by LC-MS/MS analysis; type: ADME, organism-based; summary of the method: as §1
[27] = test system: U-87 MG; assay: Antiproliferative activity against human U-87MG cells harboring PTEN deletion assessed as cell growth inhibition incubated for 96 hrs by SRB assay; type: functional, U-87MG ATCC
[28] = test system: OVCAR-3; assay: Antitumor activity against human OVCAR-3 cells xenografted female Ncr model assessed as T/C at 15 mg/kg, ip administered daily for 15 days relative to control; type: functional; conditions: time 15 day
[29] = test system: PC-3; assay: Antitumor activity against PTEN null human PC-3 cells xenografted male Ncr model assessed as T/C at 30 mg/kg, ip administered once a daily for 14 days relative to control; type: functional; conditions: time 14 day
[30] = Tmax in BALB/C mouse plasma at 2.5 mg/kg, iv by LC-MS/MS analysis; type: ADME, organism-based; summary of the method: as §1
[31] = Inhibition of recombinant human PI3K in cricetulus griseus CHO cells expressing GFP-tagged AKT1 assessed as translocation to the plasma membrane following IGF-1 stimulation by fluorescence assay; summary of the method: as §2
[32] = Inhibition of recombinant human PI3K in cricetulus griseus CHO cells expressing GFP-tagged AKT2 assessed as translocation to the plasma membrane following IGF-1 stimulation by fluorescence assay; summary of the method: as §2

half-life [1]: 252 min | GI50 [2]: 130 nM | GI50 [3]: 500 nM | AUC(0-t) [6]: 0.406 µM·h | Vd [7]: 0.052 L | GI50 [9]: 210 nM | clearance [10]: 3.17 mL/min | IC50 [13]: 11 nM | metabolised at 0.5 h [15]: > 70% | half-life [16]: 54 min | Vd [17]: 0.71 L | Cmax [20]: 2.02 µM | Cmax [22]: 6.68 µM | GI50 [23]: 690 nM | Tmax [24]: 4.98 min | Tmax [26]: 4.98 min | GI50 [27]: 180 nM | Tmax [30]: 0 h | IC50 [31]: 17 nM | IC50 [32]: 13 nM
SMILES: Oc1cccc(-c2nc(N3CCOCC3)c3oc4ncccc4c3n2)c1 [PI-103]
inhibition [4]: Active | GI50 [5]: 60 nM | inhibition at 0.05 µM [8]: 44% | Body weight loss [11]: <15% | Body weight loss [12]: <15% | T/C [14]: 47.2% | Body weight loss [18]: <15% | T/C [19]: 89.1% | T/C [21]: 62% | Body weight loss [25]: <15% | T/C [28]: 61% | T/C [29]: 80.8%
